Measured values: the EternaBench riboswitch data

Tested on: MS2 coat protein
Test: apparent Kd, MS2 coat protein; higher = weaker binding; RNA-MaP array; FMN 200 µM where present
Procedure, shortened: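 The apparent Kd is the median of filtered binding-curve fits, one per cluster, to green signal normalised to red-channel RNA signal and control-cluster median Fmax. The clusters were on Illumina sequencing chips, and stalled E. coli RNA polymerase had transcribed the designs on them. Titration used SNAP-549-labelled MS2 coat protein from 0.7 or 1.5 nM, doubling to 3 µM, without and then with constant ligand, in 100 mM Tris-HCl pH 7.5, 80 mM KCl, 4 mM MgCl2, BSA, DTT, yeast tRNA and Tween-20.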

[1] = designed as: ON switch for flavin mononucleotide, no ligand
[2] = ligand present: flavin mononucleotide, designed as: ON switch for flavin mononucleotide
[3] = designed as: OFF switch for flavin mononucleotide, no ligand
[4] = ligand present: flavin mononucleotide, designed as: OFF switch for flavin mononucleotide

Sequence | apparent Kd [1] [nM] | apparent Kd [2] [nM] | apparent Kd [3] [nM] | apparent Kd [4] [nM]
ACUUCACAUGAGGAUCACCCAUGUCAGGCCGGACUAGGAUAUUAUCAUGCAGCGUAACCGUAAGAAGGAGUUGGAU | 88.3 | 187 | – | –
UCGACUAGCGCCAGUCGAACAUGAGGAUCACCCAUGUACUCCAGAAGGCCGCCCAAGAACGGAGUGGAGGAUAUGGAGGUUCUC | 42.9 | 30.4 | – | –
GGAAGACAAAGUCUUCCAUAACGAACAUGAGGAUCACCCAUGUAGGAUAUGCUUCUCAAAGAGAAGCAGAAGGACAUGUGUCUU | – | – | 29.7 | 137
AGAAAGAAGCAAGGAUAUUGUAAGGUUAAUGUACAAGAAGGUGCUGUUUAUGUCUCUUAACAUGAGGAUCACCCAUGUAUUGGU | 52.6 | 44.1 | – | –
AAGGUACGAGGAUAUACAUAGAUACAGAUACAUGUGGAUGUACAUGAGGAUCACCCAUGUAGAAGGCGUAUAUA | – | – | 300 | 318
AAUUGACCUGUCAGGAUAUAGAGGGAGACUUACAUCUAGAAGGGACAUGAGGAUCACCCAUGUCAGUUGAGACA | – | – | 19.8 | 22.6
GCGUGCGAUAGGACGUCUGAGGGCAGAAGGCACAUGAGGAUCACCCAUGUAACGAUCUCUUCAAGUGAGGAUAUGUGCUCAUUG | – | – | 29.7 | 114
CUAUUGGCAGGAUAUGCUUUUUUAGACAUGAGGAUCACCCAUGUGAUGAAUUUUGGGUUUGCAGAAGGGCCUGAGU | – | – | 67.1 | 100
ACCGAUAGAGGAUAUACAGGUCGAUACAUGAGGAUCACCCAUGUUACCCUCGGUACACCCGUAGAAGGUUGUGGCU | – | – | 263 | 248
UUAUUAAGUGUGAGGAUAUGCUGGUCCUUGGAUCAGCAGAAGGCACAUGAGGAUCACCCAUGUACUUUAUUUUA | – | – | 15.4 | 62.2
AUAAAGUCAGGAUAUGUAAAAAUAACGAAAGUUAUAAAUAAACAGAAGGGACAUGAGGAUCACCCAUGUAAAAU | – | – | 32.3 | 39.6
CACAAGAAAGUCGAACCGCUAUCUAGAAGGACAACAUGACAACAUGAGGAUCACCCAUGUCAUAUGUAGGAUAUGGAUGGUGGG | – | – | 8.94 | 9.14
UCCGUGGCAUCUCGCGCAUGUCUACAUGAGGAUCACCCAUGUCAGGAUAUACGGAAUGUCGUUCCGUAGAAGGGACAAGGGCUG | – | – | 243 | 116
GCCGUGUUAGGAUAUUAAAGACCUGCGCCAAACGCAGGAAGUAAGAAGGAACAUGAGGAUCACCCAUGUGUCCG | – | – | 17.2 | 14.5
UCGUACUUUCGAGGAUAUCGGUGAUAUAUAUUACGAGAAGGCGAUUGUUUGUUUUACGUCUUAGACAUGAGGAUCACCCAUGUA | 40.4 | 30.5 | – | –
CGGAGGUCAGGAUAUGCAUGGCGGGACUUGCGUCGUGGCGUGCAGAAGGGACAUGAGGAUCACCCAUGUGGAGC | – | – | 82.2 | 145
UUAUUUUUACAGAAGGUUUAAUAAUAUAUAUGAGAAGGAUAUGUAACAUGAGGAUCACCCAUGUUUCACCCAUAUGAGGAUCAU | – | – | 8.2 | 7.27
UUUUUGUCAGGAUAUGAGUAGUAGAACAAUAGUACUACUACUCAGAAGGGACAUGAGGAUCACCCAUGUUCCUC | – | – | 15.2 | 54.1
UCGGAGAAAGGAUAUACACCAAGGGUAUAGUAGGAUCCUGGACAUGAGGAUCACCCAUGUAGAAGGUUCACUGC | – | – | 60.1 | 31.1
UGAGCCUCGUGAGGAUAUACAUGAGGAUCACCCAUGUAAUAGGAUGAACGGAGGAAACUCCGAAUGUAGAAGGCACGAGGCUCA | – | – | 77.7 | 664
UUUGUAAUGUCAGGAUAUAUAAUAAGUCAUACAGUAGAAGGGAUAAUAAUACUCAUGUACAUGAGGAUCACCCAUGUUAAAUAU | 98.8 | 52.4 | – | –
UGUUGUAUUACAGGAUAUCUAGUAUUUUAAUUUAGAGAAGGGUAUUCACAUGAGGAUCACCCAUGUAUAUACGAGGAAGUUGUG | 51.3 | 61.6 | – | –
UUGAUUAUACAAGGAUAUCAAUUGUAAUUAAGACUUACAUGAGGAUCACCCAUGUUAAUAUUUUAUGAGAAGGUGUAUUUUCAG | 38.3 | 25.7 | – | –
CGCUAAGAUGGGUCUAAUGGACCACAGGAUAUGCUUGUACAUGAGGAUCACCCAUGUAAUAUUGUGCAGAAGGGUGGAUUUGCG | 18.9 | 7.03 | – | –

Sequence | apparent Kd [1] [nM] | apparent Kd [2] [nM] | apparent Kd [3] [nM] | apparent Kd [4] [nM]
ACCUUACAUGAGGAUCACCCAUGUUAGGAUAUCUCGCCUGCGCUAACAAAGCGCAGGCAGAGAAGGGACGCGGG | – | – | 28.5 | 31.8
ACUAGAUGAGGAUAUGCAUGUUUUCGUGUUCUUCUAGAUUAACAUGAGGAUCACCCAUGUAGAAGGCGUCAUAU | – | – | 48.4 | 134
CGAUAGGACAGAGGAUAUACACAUGAGGAUCACCCAUGUGAUUACAACGCGAAAGCGCCAAACAUGUAGAAGGCUGUCCUAUCG | – | – | 22.7 | 12
CGGAUUAUGUGAGGAUAUAAUCGUUUCCAUUGAUUAGAAGGCACAUGAGGAUCACCCAUGUGGCAUGUAAAGCCAUGUGACGCG | – | – | 108 | 109
UACGUUAUACGCAACAUGAGGAUCACCCAUGUUAGCCGAUCACAGGAUAUGUUGGAGCCGGUCGGACAGAAGGGUGAGUUUGCU | 47.9 | 43.3 | – | –
UUAAAUCAUGUAGGAUAUGCGUGGCGAAGCUAUGCAGAAGGACAUGAGGAUCACCCAUGUUCUGCGGUCUGCGUACAGAUCGCU | – | – | 18.3 | 155
GUGCGGUCAGGAUAUGCAUGGCGGGACUUGCGUCGUGGCGUGGAGAAGGGACAUGAGGAUCACCCAUGUGGAGG | – | – | 107 | 84.9
GAAUGUCGGGUAGGAUAUGACGUGCCACGGAGGUCAGAAGGGCCGCGACAUGAGGAUCACCCAUGUACUGUAUUCCUUUUUCAA | – | – | 24.3 | 67.4
ACUUGACAUGAGGAUCACCCAUGUCAGGAUAUAGUAGGACAAAUAAAUAAAAGUUCUACUAGAAGGGACGUGGG | – | – | 21.6 | 22.4
UCCUUCUGUUGAGGAUAUGUAAGACAGCGGCUGCUAUUGCGGCACGCUGAUACAGAAGGCAACAUGAGGAUCACCCAUGUUCAA | – | – | 26.4 | 205
GGCUUCUUCACAGGAUAUGGUUUUUUAAGUAUACAUGAGGAUCACCCAUGUCCAGAAGGGUGAGGGUCCGGCGUACAGUGUCGG | 645 | 30.4 | – | –
GGCGAACAGGCUAACAUGAGGAUCACCCAUGUGGACUCAUGGUAGGAUAUGCUGUAGAAACUACAGCAGAAGGGCCGGUGAGCC | 66.1 | 294 | – | –
ACCUCACAUGAGGAUCACCCAUGUUAGGAUAUCUCGACACUCCGCGGGCGGUAGCGUCAGAGAAGGAACGUGCU | – | – | 29.1 | 24.9
UUGCGGUAGGAGAAGGACAGAGGCUUCAUUACAUACAUGAGGAUCACCCAUGUAGGAUAUCCUACCUCACGCGGCCUCCUCCUG | – | – | 6.9 | 10.3
UCGGGCGUAGGAUAUGCUAUCACGGACAUGAGGAUCACCCAUGUCAGAUGUCCGGGCGAGGCAGAAGGGCGGUUUU | – | – | 74.1 | 120
GUAGCUAUCGGAGGAUAUUCAUACCGGAAACGGACAUGAGGAUCACCCAUGUGGAGAAAGCCUUAGGAGAAGGCCGAUAGCUAC | 33 | 8.9 | – | –
GGACAGUGUCGUUAUCCGUAGCGAACAUGAGGAUCACCCAUGUAGGAUAUGUUAUUAAACUAAUAACAGAAGGACGUUGGUCUC | – | – | 24.8 | 125
GUCAUCUCAUGAGGAUAUGCUCGGGUUUCCCGAGCAGAAGGCAUGUCAUAAGACAUGAGGAUCACCCAUGUAUUUAAGAUUGUA | 49.6 | 8.92 | – | –
GCUGCGCGAGGAUAUGCGGUUUGUGCUUUGGGCCCUGGCGUACAUGAGGAUCACCCAUGUAGAAGGCGUGUGGG | – | – | 43.6 | 38.4
GCCAUCGCAUGAGGAUAUGCUCCGGUUUCCGGAGCAGAAGGCAUGUCAUAAGACAUGAGGAUCACCCAUGUAGUUAAGAUGGCA | 715 | 33.6 | – | –
CUAUACAUAUCAGGAUAUCUAUUUCCUACAUGAGGAUCACCCAUGUAGAGGAUCACCCAUGUAAAGGAGAAGGGAUAUGUAUAG | 105 | 20.9 | – | –
UCACUCAAGUUAGGAUAUGGAUCGGAAAACGAUCCAGAAGGAACAUGGGAACAUGAGGAUCACCCAUGUUCCAGAAACGAGUGA | 413 | 155 | – | –
AAGAAGCUCACAGGAUAUCAGUAUAUGCGAUCUAGCGUAUUAAUGAACUGCUGAGAAGGGUGAGACAUGAGGAUCACCCAUGUA | 23.3 | 62.2 | – | –
AUACCUUAUGAGAAGGCGAUCAUGAAACAUGAUCGAGGAUAUCAUGUAAACAUGAGGAUCACCCAUGUAUGGGUAUUAUGGUAG | 34 | 10.5 | – | –
